pIC50: −log10 of the molar value.
Organism: Bos taurus
Assay: Percentage inhibition of [3H]flunitrazepam binding to benzodiazepine receptor of bovine brain membrane at 34 uM
In short: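 Specific [3H]flunitrazepam binding (0.6 nM) to bovine brain membranes, 90 min at 0 °C in 50 mM Tris-HCl, triplicate incubations; test compound at 34 μM, EtOH vehicle unless noted. Filtration through GF/B, scintillation counting; 10 μM diazepam defines nonspecific binding. Percent inhibition as mean ± SEM of five determinations.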

**Q.** Which inhibition does the source give for Cc1nn(-c2ccccc2Cl)c2c1c(=O)oc1ccccc12 here?
**A.** The inhibition was 34%.

**Q.** For O=c1oc2ccccc2c2c1c(-c1ccccc1)nn2-c1ccccc1, which inhibition is on record?
**A.** The inhibition was 34%.

These compounds were tested against GABA-A receptor; anion channel (assay: Inhibition of [3H]flunitrazepam binding to benzodiazepine receptor in bovine brain membrane).
Type: cell membranes, Bos taurus
In short: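 Bovine brain membranes (0.4-0.5 mg protein) incubated in triplicate with 0.6 nM [3H]flunitrazepam, 90 min at 0 °C, 50 mM Tris-HCl; compounds in EtOH unless noted. Rapid GF/B filtration, buffer wash, scintillation counting; nonspecific binding with 10 μM diazepam. IC50 from log-probit plots, mean ± SEM of seven determinations.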

**Q.** Cc1cccc(-n2nc(C)c3c(=O)oc4ccccc4c32)c1 was tested. Which pIC50 did it give?
**A.** Its pIC50 is 6.55.

**Q.** Cc1nn(-c2ccc(Cl)cc2)c2c1c(=O)oc1ccccc12 was tested. Which pIC50 did it give?
**A.** Its pIC50 is 6.12.

**Q.** Cc1nn(-c2ccc(N)cc2)c2c1c(=O)oc1ccccc12 was tested. Which pIC50 did it give?
**A.** Its pIC50 is 5.89.

**Q.** Cc1nn(-c2cccc(Cl)c2)c2c1c(=O)oc1ccccc12 was tested. Which pIC50 did it give?
**A.** The pIC50 was 7.05.

**Q.** With CNC1=Nc2ccc(Cl)cc2C(c2ccccc2)=[N+]([O-])C1 [CHLORDIAZEPOXIDE] as the compound, how does the pIC50 read?
**A.** The pIC50 was 6.10.

**Q.** Cc1nn(-c2ccc([N+](=O)[O-])cc2)c2c1c(=O)oc1ccccc12 was tested. Which pIC50 did it give?
**A.** The pIC50 was 6.00.

**Q.** Cc1nn(-c2ccccc2N)c2c1c(=O)oc1ccccc12 was tested. Which pIC50 did it give?
**A.** The pIC50 was 6.20.

**Q.** With CN1C(=O)CN=C(c2ccccc2)c2cc(Cl)ccc21 [DIAZEPAM] as the compound, how does the pIC50 read?
**A.** Its pIC50 is 7.60.

**Q.** Cc1cccc(-n2nc3c(c2C)c(=O)oc2ccccc23)c1 was tested. Which pIC50 did it give?
**A.** Its pIC50 is 5.52.

**Q.** How did the pIC50 turn out when COc1cccc(-n2nc3c(c2C)c(=O)oc2ccccc23)c1 was run?
**A.** The pIC50 was 5.30.

**Q.** With Cc1c2c(=O)oc3ccccc3c2nn1-c1ccccc1 as the compound, how does the pIC50 read?
**A.** Its pIC50 is 5.51.

**Q.** With Cc1cc(C)cc(-n2nc(C)c3c(=O)oc4ccccc4c32)c1 as the compound, how does the pIC50 read?
**A.** The pIC50 was 7.19.

**Q.** Cc1nn(-c2cccc(Br)c2)c2c1c(=O)oc1ccccc12 was tested. Which pIC50 did it give?
**A.** The pIC50 was 7.00.

**Q.** With Cc1nn(-c2ccccc2)c2c1c(=O)oc1ccccc12 as the compound, how does the pIC50 read?
**A.** Its pIC50 is 6.52.

**Q.** Cc1ccc(-n2nc(C)c3c(=O)oc4ccccc4c32)cc1 was tested. Which pIC50 did it give?
**A.** Its pIC50 is 5.70.

**Q.** With Cc1nn(-c2ccccc2[N+](=O)[O-])c2c1c(=O)oc1ccccc12 as the compound, how does the pIC50 read?
**A.** Its pIC50 is 4.37.

**Q.** How did the pIC50 turn out when Cc1nn(-c2ccccc2Cl)c2c1c(=O)oc1ccccc12 was run?
**A.** The pIC50 was 4.80.

**Q.** COc1ccc(-n2nc(C)c3c(=O)oc4ccccc4c32)cc1 was tested. Which pIC50 did it give?
**A.** The pIC50 was 6.15.

**Q.** How did the pIC50 turn out when Cc1nn(-c2cccc(N)c2)c2c1c(=O)oc1ccccc12 was run?
**A.** Its pIC50 is 5.47.

**Q.** With O=c1oc2ccccc2c2c1c(-c1ccccc1)nn2-c1ccccc1 as the compound, how does the pIC50 read?
**A.** Its pIC50 is 4.80.

**Q.** Cc1ccccc1-n1nc(C)c2c(=O)oc3ccccc3c21 was tested. Which pIC50 did it give?
**A.** Its pIC50 is 4.52.

**Q.** COc1cccc(-n2nc(C)c3c(=O)oc4ccccc4c32)c1 was tested. Which pIC50 did it give?
**A.** Its pIC50 is 6.12.

**Q.** With Cc1c2c(=O)oc3ccccc3c2nn1-c1cccc(Br)c1 as the compound, how does the pIC50 read?
**A.** Its pIC50 is 4.60.

**Q.** How did the pIC50 turn out when COc1ccccc1-n1nc(C)c2c(=O)oc3ccccc3c21 was run?
**A.** The pIC50 was 5.10.

**Q.** How did the pIC50 turn out when Cc1nn(-c2cccc([N+](=O)[O-])c2)c2c1c(=O)oc1ccccc12 was run?
**A.** Its pIC50 is 6.49.

From ChEMBL document CHEMBL1124214, “Synthesis, binding studies, and structure-activity relationships of 1-aryl-and 2-aryl[1]benzopyranopyrazol-4-ones, central benzodiazepine receptor ligands” (J Med Chem, 1988)
